Calls of active or inactive are those of the source. The rule behind the calls is not given here.
How the values were obtained:
[1] = It is the ratio, measured as saluretic activity in the dog as concentration of Na+ in urinary excretion (dose 1.56 mg/Kg, po) to that of K; type: functional, Urine
Method in brief: (§1)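 Trained male beagles, fasted 24 h with tap water ad libitum. Bladder emptied by catheter, then 20 mL/kg tap water by stomach tube, with 4 mL/kg water at each hourly catheterization up to 8 h. The first 2 h of urine served as control. Oral dosing came after the second catheterization, and 1–6 h urine was pooled. Na⁺ and K⁺ were measured by flame photometry, Cl⁻ argentometrically, in mequiv/kg.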

[2] = species on record: Rattus norvegicus; experiment: Saluretic activity in the rat measured as concentration of Na+ in urine; type: functional
Method in brief: (§2)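 Rats deprived of food 24 h, water ad libitum, dosed 50 mg/kg by stomach tube as suspension in 2% starch, no extra water load. Groups of three in diuresis funnels; urine over first 5 h collected. Na⁺ and K⁺ by flame photometry, Cl⁻ argentometrically; expressed as mequiv/kg.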

[3] = species on record: Rattus norvegicus; experiment: Saluretic activity in the rat measured as concentration of chloride in urine; type: functional; method in brief: as §2
[4] = system: Canis familiaris; experiment: Saluretic activity in the dog measured as concentration of Cl - in urinary excretion (2 animals/dose) at (dose 1.56 mg/Kg, po); type: functional, Canis lupus familiaris, Urine
Method in brief: (§3)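 Male beagles trained to the procedures, food withdrawn 24 h before, tap water ad libitum. Bladder emptied by catheter, then 20 mL/kg tap water by stomach tube, plus 4 mL/kg orally at each hourly catheterization up to 8 h. The first 2 h of urine served as control. Compound given orally after the second catheterization. Urine from 1–6 h post-dose pooled; Na⁺ and K⁺ by flame photometry, Cl⁻ argentometrically, in mequiv/kg.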

[5] = species on record: Rattus norvegicus; experiment: Diuretic activity in the rats, determined by a modified Lipschitz test; type: functional, Urine
Method in brief: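 Modified Lipschitz test: rats deprived of water 24 h, grouped in threes of similar weight in diuresis funnels. Oral dose of 50 mg/kg, suspended in 2% starch solution, by stomach tube.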

[6] = species on record: Rattus norvegicus; experiment: Saluretic activity in the rat measured as concentration of K+ in urine; type: functional; method in brief: as §2
[7] = system: Canis familiaris; experiment: Saluretic activity in the dog measured as concentration of Na+ in urinary excretion (2 animals/dose) at (dose 1.56 mg/Kg, po); type: functional, Canis lupus familiaris, Urine
Method in brief: (§4)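 Male beagles trained to rest on a table and to accept stomach tube and catheter. Food withdrawn 24 h before, tap water ad libitum. Bladder emptied by catheter, then 20 mL/kg tap water by stomach tube. Catheterized hourly up to 8 h with 4 mL/kg water orally each time; first 2 h urine served as control. Oral dosing after second catheterization. Pooled 1–6 h urine; Na⁺/K⁺ by flame photometry, Cl⁻ argentometrically.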

[8] = It is the ratio, measured as saluretic activity in the dog as concentration of Cl- in urinary excretion (dose 1.56 mg/Kg, po) to that of (Na+)+(K+); type: functional, Urine; method in brief: as §1
[9] = system: Canis familiaris; experiment: Diuretic activity in the dog (2 animals/dose) at (dose 1.56 mg/Kg), when administered perorally; type: functional, Canis lupus familiaris, Urine; method in brief: as §1
[10] = system: Canis familiaris; experiment: Saluretic activity in the dog measured as concentration of K+ in urinary excretion (2 animals/dose) at (dose 1.56 mg/Kg, po); type: functional, Canis lupus familiaris, Urine; method in brief: as §4
[11] = system: Rattus norvegicus; experiment: Salidiuretic activity on the basis of the 50 mg/kg perorally rat assay; compound was found to be highly active; type: functional, organism-based; design: dose 50 mg/kg; settings: Urine
[12] = system: Canis familiaris; experiment: Salidiuretic activity on the basis of the 1.56 mg/Kg perorally dog assay; compound was found to be highly active; type: functional, organism-based; settings: Canis lupus familiaris; Urine
[13] = system: Rattus norvegicus; experiment: Salidiuretic activity on the basis of the 50 mg/kg perorally rat assay; NA means inactive; settings: Urine
[14] = system: Canis familiaris; experiment: Saluretic activity in the dog measured as concentration of Cl - in urinary excretion (2 animals/dose) at (dose 1.56 mg/Kg, perorally); type: functional, Canis lupus familiaris, Urine; method in brief: as §3
[15] = It is the ratio, measured as saluretic activity in the dog as concentration of Na+ in urinary excretion (dose 1.56 mg/Kg, perorally) to that of K; type: functional, Urine; method in brief: as §1
[16] = system: Canis familiaris; experiment: Saluretic activity in the dog measured as concentration of Na+ in urinary excretion (2 animals/dose) at (dose 1.56 mg/Kg, perorally); type: functional, Canis lupus familiaris, Urine; method in brief: as §4
[17] = It is the ratio, measured as saluretic activity in the dog as concentration of Cl- in urinary excretion (dose 1.56 mg/Kg, perorally) to that of (Na+)+(K+); type: functional, Urine; method in brief: as §1
[18] = system: Canis familiaris; experiment: Saluretic activity in the dog measured as concentration of K+ in urinary excretion (2 animals/dose) at (dose 1.56 mg/Kg, perorally); type: functional, Canis lupus familiaris, Urine; method in brief: as §3
[19] = system: Canis familiaris; experiment: Salidiuretic activity on the basis of the 1.56 mg/Kg perorally dog assay; compound was found to be active; type: functional, organism-based; settings: Canis lupus familiaris; Urine
[20] = system: Rattus norvegicus; experiment: Salidiuretic activity on the basis of the 50 mg/kg po rat assay; compound was active; type: functional, organism-based; design: dose 50 mg/kg; settings: Urine
[21] = system: Canis familiaris; experiment: Salidiuretic activity on the basis of the 1.56 mg/Kg po dog assay; compound was moderately active; type: functional, organism-based; settings: Canis lupus familiaris; Urine
[22] = It is the ratio, measured as saluretic activity in the dog as concentration of Cl- in urinary excretion (dose 1.56 mg/Kg, po) to that of (Na++K+); type: functional, Urine; method in brief: as §1
[23] = system: Rattus norvegicus; experiment: Salidiuretic activity on the basis of the 50 mg/kg po rat assay; compound was found to be active; type: functional, organism-based; design: dose 50 mg/kg; settings: Urine
[24] = system: Canis familiaris; experiment: Salidiuretic activity on the basis of the 1.56 mg/Kg po dog assay; compound was found to be active; type: functional, organism-based; settings: Canis lupus familiaris; Urine

SMILES | Saluretic activity [2] [m equiv 5hr-1 kg-1] | Saluretic activity [3] [m equiv 5hr-1 kg-1] | Diuretic activity [5] [mL/kg] | Saluretic activity [6] [m equiv 5hr-1 kg-1] | Diuretic activity [9] [ml kg-1 6hr-1] | further results
CN(c1ccccc1)c1cc(NCCc2ccco2)c(S(=O)(=O)[O-])cc1S(N)(=O)=O.[K+] | 2.2 | 3.2 | 1.2 | 2 | 59.9 | Ratio [1]: 4.3; Saldiuretic activity [4]: 5.81 m equiv 6hr-1 kg-1; Saluretic activity [7]: 4.7 m equiv 6hr-1 kg-1; Ratio [8]: 1; Saluretic activity [10]: 1.08 m equiv 6hr-1 kg-1
NS(=O)(=O)c1cc(S(=O)(=O)O)c(NCc2ccco2)cc1Oc1ccccc1 |  |  |  |  |  | Saldiuretic activity [11]: Active; Saldiuretic activity [12]: Active
NS(=O)(=O)c1cc(S(=O)(=O)[O-])c(NCCc2ccco2)cc1Oc1ccccc1.[K+] | 0.6 | 0.9 | 1.2 | 0.7 | 35.2 | Diuretic activity [13]: inactive; Saldiuretic activity [14]: 1.18 m equiv 6hr-1 kg-1; Ratio [15]: 4.2; Saluretic activity [16]: 0.89 m equiv 6hr-1 kg-1; Ratio [17]: 1.1; Saluretic activity [18]: 0.21 m equiv 6hr-1 kg-1; Saldiuretic activity [19]: Active
NS(=O)(=O)c1cc(S(=O)(=O)[O-])c(NCc2ccccc2)cc1S(=O)(=O)C1CCCCC1.[Na+] | 2 | 1.8 | 0.5 | 1.7 | 51 | Ratio [1]: 5.8; Saldiuretic activity [4]: 3.94 m equiv 6hr-1 kg-1; Saldiuretic activity [20]: Active; Saluretic activity [7]: 3.23 m equiv 6hr-1 kg-1; Ratio [8]: 1.05; Saldiuretic activity [21]: Weak activity; Saluretic activity [10]: 0.56 m equiv 6hr-1 kg-1
NS(=O)(=O)c1cc(S(=O)(=O)[O-])c(NCc2ccco2)cc1SC1CCCCC1.[K+] | 1.4 | 1.9 | 0.8 | 0.5 | 32.6 | Ratio [1]: 3.9; Saldiuretic activity [4]: 0.32 m equiv 6hr-1 kg-1; Saluretic activity [7]: 0.27 m equiv 6hr-1 kg-1; Ratio [8]: 0.95; Saldiuretic activity [10]: 0.07 m equiv 6hr-1 kg-1
CCOCCNc1cc(Cl)c(S(N)(=O)=O)cc1S(=O)(=O)[O-].[Na+] | 0.2 | 0.2 | 0.4 | 0.2 |  | 
C1CCC(NC2CCCCC2)CC1.NS(=O)(=O)c1cc(S(=O)(=O)O)c(NCc2ccco2)cc1Oc1ccccc1 | 0.7 | 0.8 | 0.9 | 1 |  | 
NS(=O)(=O)c1cc(S(=O)(=O)[O-])c(NCc2ccco2)cc1Oc1cccc(Cl)c1.[K+] | 3.8 | 5.1 | 2 | 2 |  | 
CC(C)CS(=O)(=O)c1cc(NCc2ccco2)c(S(=O)(=O)[O-])cc1S(N)(=O)=O.[Na+] | 7.6 | 8.1 | 2.8 | 2.5 |  | 
Nc1cc(Oc2ccccc2)c(S(N)(=O)=O)cc1S(=O)(=O)[O-].[K+] | 0.5 | 0.7 | 1 | 1.3 |  | 
NS(=O)(=O)c1cc(S(=O)(=O)[O-])c(S(=O)(=O)C2CCCCC2)cc1NCc1ccco1.[Na+] | 0.4 | 1 | 0.8 | 1.1 |  | 
CN(Cc1ccco1)c1cc(Oc2ccccc2)c(S(N)(=O)=O)cc1S(=O)(=O)[O-].[K+] | 0.3 | 1.7 | 1.3 | 1.5 |  | 
NS(=O)(=O)c1cc(S(=O)(=O)[O-])c(NCc2ccc3c(c2)OCO3)cc1Cl.[Na+] | 0.4 | 0.3 | 0.4 | 0.3 |  | 
NC(N)=NC(=O)c1nc(Cl)c(N)nc1N.NS(=O)(=O)c1cc(S(=O)(=O)O)c(NCc2ccco2)cc1Oc1ccccc1 | 3.7 | 2.7 | 1.9 | 0.3 |  | 
CCCCSc1cc(NCc2ccco2)c(S(=O)(=O)[O-])cc1S(N)(=O)=O.[K+] | 3.6 | 3.6 | 2.5 | 2.2 | 32.8 | Ratio [1]: 3; Saldiuretic activity [4]: 1.43 m equiv 6hr-1 kg-1; Saluretic activity [7]: 1.06 m equiv 6hr-1 kg-1; Ratio [8]: 1; Saldiuretic activity [10]: 0.35 m equiv 6hr-1 kg-1
CCCCS(=O)(=O)c1cc(NCc2ccco2)c(S(=O)(=O)[O-])cc1S(N)(=O)=O.[Na+] | 7.3 | 8.7 | 3.8 | 2.2 | 65.5 | Ratio [1]: 5; Saldiuretic activity [4]: 5.78 m equiv 6hr-1 kg-1; Saluretic activity [7]: 4.92 m equiv 6hr-1 kg-1; Ratio [22]: 1; Saldiuretic activity [10]: 0.97 m equiv 6hr-1 kg-1
N.NS(=O)(=O)c1cc(S(=O)(=O)O)c(NCc2ccccc2)cc1Oc1ccccc1 | 4.9 | 6.9 | 3 | 2.2 | 48 | Saldiuretic activity [14]: 3.91 m equiv 6hr-1 kg-1; Ratio [15]: 5.9; Saldiuretic activity [23]: Active; Saluretic activity [16]: 3.12 m equiv 6hr-1 kg-1; Ratio [17]: 1.1; Saluretic activity [18]: 0.53 m equiv 6hr-1 kg-1; Saldiuretic activity [24]: Active
NS(=O)(=O)c1cc(S(=O)(=O)[O-])c(NCc2ccco2)cc1Nc1ccccc1Cl.[Na+] | 0.3 | 0.6 | 1.1 | 0.8 |  | 
CN(c1ccccc1)c1cc(NCc2ccco2)c(S(=O)(=O)[O-])cc1S(N)(=O)=O.[K+] | 6.3 | 7.4 | 3.1 | 1.7 |  | 
